Source: BindingDB's records for doi:10.1021/jm200590k (University of Eastern Finland, 2011)

target: T1, NAD-dependent protein deacetylase sirtuin-2 (Homo sapiens, UniProt Q8IXJ6); experiment: Inhibition of recombinant GST-tagged SIRT2 at 200 uM after 1 hr by Fluor de Lys-based fluorescence assay
T1 sequence (Q8IXJ6 whole entry): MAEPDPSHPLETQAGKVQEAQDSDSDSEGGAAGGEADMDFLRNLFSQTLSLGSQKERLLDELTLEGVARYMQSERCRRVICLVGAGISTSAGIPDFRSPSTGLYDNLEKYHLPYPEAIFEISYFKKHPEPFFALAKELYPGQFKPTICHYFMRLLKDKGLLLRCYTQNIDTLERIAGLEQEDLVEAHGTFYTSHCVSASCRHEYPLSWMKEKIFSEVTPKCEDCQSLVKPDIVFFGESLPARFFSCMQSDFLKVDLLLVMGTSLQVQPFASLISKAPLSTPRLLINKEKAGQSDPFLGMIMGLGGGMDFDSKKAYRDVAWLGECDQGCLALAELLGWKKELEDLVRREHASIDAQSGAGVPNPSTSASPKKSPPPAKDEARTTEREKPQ
How it was run: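 Single-point Fluor de Lys test at 200 μM: GST-SIRT1 (40 μM KI177 substrate) or GST-SIRT2 (138 μM KI179 substrate), 500 μM NAD+, BSA-supplemented buffer, 5 min rt preincubation, enzyme-started 1 h at 37 °C. Developer with 2 mM nicotinamide 45 min 37 °C; fluorescence ex 355/em 460 nm. Percent inhibition ± standard deviation.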

Row | Inhibition | Compound
1 | 57.2% | CC(=S)NCCCC[C@H](NC(=O)OCc1ccccc1)C(=O)NC1CCCCC1
2 | 22.4% | CC(=S)NCCCC[C@H](NC(=O)[C@H](N)Cc1ccccc1)C(=O)N[C@@H](C)C(=O)O
3 | 2% | CC(=S)NCCCC[C@H](N)C(=O)N[C@@H](C)C(=O)O
